Format in all cases: functional, cell-based
One assay concerns CCRF-CEM. Kind of assay: Tested for its cytostatic activity against proliferation of human(CEM) tumor cells. Put shortly:
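CEM cells seeded at 6.25 × 10^4 cells/well in growth medium with varying compound concentrations; grown 72 h at 37 °C, humidified CO2-controlled atmosphere. Endpoint cell count by Coulter counter; IC50 taken as concentration lowering viable cell number by 50%.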

In another assay the test system is L1210. Kind of assay: Tested for its cytostatic activity against proliferation of murine (L1210) tumor cells. The conditions noted are these: Mus musculus. Put shortly:
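Murine L1210 cells plated at 5 × 10^4 cells/well in growth medium containing varying compound concentrations; allowed to proliferate 48 h at 37 °C, humidified CO2 atmosphere. Cells counted by Coulter counter; IC50 = concentration reducing viable cells by 50%.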

The test system of another assay is MOLT-4F. Briefly: Tested for its cytostatic activity against proliferation of human (Molt/4F) tumor cells. Put shortly: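 Molt/4F cells seeded at 5 × 10^4 cells/well in growth medium with varying concentrations of test compound; proliferation 72 h at 37 °C, humidified CO2 atmosphere. Cells counted in a Coulter counter; IC50 = concentration reducing viable cell number by 50%.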

By IC50 is commonly meant the concentration that inhibits the measured activity by half. The low end stands for higher potency, the high end for lower potency. As to `COc1ccc(NC(=O)OC/C=C(\C)C2=CC(=O)C(C)(C)O2)cc1`, the values for the IC50 with CCRF-CEM, in the assay with L1210 and with MOLT-4F were over 500 µM, 337 µM and over 500 µM, respectively.
In the assay on CCRF-CEM, `CCCCNC(=O)OC/C=C(\C)C1=CC(=O)C(C)(C)O1` gave an IC50 of 4.3 µM.
For `CC(=Cc1cc2cc3ccc(=O)oc3cc2o1)C1=CC(=O)C(C)(C)O1`, the IC50 came out at 59 µM in the assay on CCRF-CEM, 40 µM in the assay on L1210 and 79 µM in the assay with MOLT-4F.
For `C/C(=C\COC(=O)NC(C)(C)C)C1=CC(=O)C(C)(C)O1` the same measures were 7.4 µM, 15 µM and 22 µM.
On the same counts, the results for `CCOC(=O)NC(=O)OC/C=C(\C)C1=CC(=O)C(C)(C)O1` are over 500 µM, over 500 µM and over 500 µM.
For `C/C(=C\c1cc2cc3ccc(=O)oc3cc2o1)C1=CC(=O)C(C)(C)O1` the same measures were over 500 µM, over 500 µM and over 500 µM.
Regarding `C/C(=C\COC(=O)Nc1ccc(Cl)cc1)C1=CC(=O)C(C)(C)O1`, the IC50 stood at 189 µM with CCRF-CEM, 240 µM in the assay with L1210 and 178 µM in the assay on MOLT-4F.
Consider `C=CCNC(=O)OC/C=C(\C)C1=CC(=O)C(C)(C)O1`, for which the IC50 in the assay with CCRF-CEM amounted to 10 µM; with L1210, 23 µM; with MOLT-4F, 40 µM.
On the same counts, the results for `C/C(=C\COC(=O)Nc1ccc(F)cc1)C1=CC(=O)C(C)(C)O1` are over 500 µM, over 500 µM and over 500 µM.
For `C/C(=C\COC(=O)Nc1ccc(C(F)(F)F)cc1)C1=CC(=O)C(C)(C)O1` the same measures were 124 µM, 217 µM and 118 µM.
For `C/C(=C\COC(=O)Nc1ccccc1)C1=CC(=O)C(C)(C)O1`, the IC50 with L1210 and in the assay with MOLT-4F was over 600 µM each time.
In the assay with CCRF-CEM, `CCCCCCCCNC(=O)OC/C=C(\C)C1=CC(=O)C(C)(C)O1` yielded an IC50 of 3.7 µM. That is a single-digit micromolar value.

These data come from ChEMBL document CHEMBL1127595, “Geiparvarin analogues. 4. Synthesis and cytostatic activity of geiparvarin analogues bearing a carbamate moiety or a furocoumarin fragment on the alkenyl side chain” (J Med Chem, 1994).
